The text below walks through data of ChEMBL document CHEMBL3580629, “Diterpenoids and Triterpenoids from the Resin of Bursera microphylla and Their Cytotoxic Activity” (J Nat Prod, 2015).

Holding throughout (type): functional, cell-based
Test [1] can be described thus: Cytotoxic activity against mouse M12.C3.F6 cells assessed as reduction in cell viability incubated for 48 hrs by MTT assay. The essentials:
(§1)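 Cells seeded at 1 × 10^4 per well and left 24 h at 37 °C, 5% CO2 to attach, then given test substances at 200 to 0.05 μM for 48 h. Substances were dissolved in DMSO and diluted in medium (0.06–2.0% DMSO in cultures). MTT (5 mg/mL stock) was added for the final 4 h, and formazan was dissolved in acidic isopropanol. Absorbance was read at 570/650 nm against vehicle (100%). IC50 came from nonlinear regression of log-normalized data, six doses in triplicate, at least three experiments.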

The test system of the next test is RAW264.7. Briefly: Cytotoxic activity against mouse RAW264.7 cells assessed as reduction in cell viability incubated for 48 hrs by MTT assay. The essentials:
as §1
(In general: Formazan colour is commonly taken as a measure of viable cells.)

Another test deals with PC-3. The test can be described thus: Cytotoxic activity against human PC3 cells assessed as reduction in cell viability incubated for 48 hrs by MTT assay. The essentials:
as §1

The next test concerns A549. Briefly: Cytotoxic activity against human A549 cells assessed as reduction in cell viability incubated for 48 hrs by MTT assay. The essentials:
as §1

The test system of the next test is HeLa. Briefly: Cytotoxic activity against human HeLa cells assessed as reduction in cell viability incubated for 48 hrs by MTT assay. The essentials:
as §1

Where [2] appears, read: Mus musculus, RAW264.7, 48 h, read-out: IC50.

The term IC50 denotes the point on the concentration scale where inhibition reaches its midpoint. In the case of `CC(C)=CCC/C(C)=C/C/C=C(\C)[C@H]1CCC2[C@@]3(C)CCC(=O)C(C)(C)C3CC[C@]21C` (stereo partly specified), the IC50 result (in test [1]; in the test on RAW264.7 (raw264.7); in the test on PC-3 (pc-3); in the test on A549; in the test with HeLa) was “Not Active” each time.
In the case of `CC(C)=CCC/C(C)=C/C/C=C(\C)[C@H]1CCC2[C@@]3(C)CC[C@H](O)C(C)(C)C3CC[C@]21C` (stereo partly specified), the concentration for half-maximal inhibition (IC50) result (in test [1]; in the test on RAW264.7 (raw264.7); in the test with PC-3 (pc-3); in the test on A549; with HeLa) was “Not Active” in each case.
On to `CC(=O)OC[C@H](Cc1ccc2c(c1)OCO2)[C@H](COC(C)=O)Cc1ccc2c(c1)OCO2`, for which, in the test on RAW264.7 (setting [2]), the IC50 stood at 9800 nM.
Same read-out and setting: as for `COc1cc(C[C@@H]2COC[C@H]2Cc2ccc3c(c2)OCO3)cc(OC)c1OC`, the figure is 400 nM.
As to `COc1cc(C[C@@H](COC(C)=O)[C@H](COC(C)=O)Cc2ccc3c(c2)OCO3)cc(OC)c1OC`, the IC50 stood at 2500 nM in test [1] (Mus musculus, 48 h, read-out: IC50) and 200 nM with RAW264.7 (setting [2]).
In the case of `CC(=O)O[C@@]1(C(C)C)C/C=C(\C)CC[C@@H]2O[C@@]2(C)CC/C=C(\C)CC1` (relative stereo), the IC50 entry (in test [1]; in the test with RAW264.7 (raw264.7); in the test on PC-3 (pc-3); in the test with A549; in the test on HeLa) was “Not Active” throughout.
Consider `COc1cccc2c1C(=O)c1c(O)c3c(c(O)c1C2=O)C[C@@](O)(C(=O)CO)C[C@@H]3O[C@H]1C[C@H](N)[C@H](O)[C@H](C)O1` [DOXORUBICIN], for which the IC50 in the test on RAW264.7 (setting [2]) turned out to be 630 nM; in the test with PC-3 (Homo sapiens, PC-3, 48 h, read-out: IC50) it was 3180 nM.
